Sampled rows, rich in hits. Any-hit rate of the full collection: about 3.5%.
NF-kB neuron act: raises NF-kB expression in human neuronal cells; 190,000 compounds, 1.6% hits; NF-kB reporter expression; stronger effect = higher value; fold change at 12.5 µM; in the data active = fold change above about 3.3
APP 5'UTR act: APP 5'UTR luciferase reporter activation; SH-SY5Y APP 5'UTR luciferase reporter, luminescence; zero percent = DMSO vehicle wells; activation, % at 2 µM; 190,000 compounds, 1% hits;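 active = activation above a set limit, based on mean plus 3 SD of controls, cut at about 140% in these data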
FLuc inh counter: counter-screen for luciferase assay inhibitors: firefly luciferase inhibition. P08659. ATPLite firefly luciferase biochemical luminescence, 10 min. inhibition, % at 10 µM. 200,000 compounds, 1.5% hits;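 active = inhibition above about 50% when tested at 10 µM, limit read from the data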
Target sequence (P08659 whole entry, looked up): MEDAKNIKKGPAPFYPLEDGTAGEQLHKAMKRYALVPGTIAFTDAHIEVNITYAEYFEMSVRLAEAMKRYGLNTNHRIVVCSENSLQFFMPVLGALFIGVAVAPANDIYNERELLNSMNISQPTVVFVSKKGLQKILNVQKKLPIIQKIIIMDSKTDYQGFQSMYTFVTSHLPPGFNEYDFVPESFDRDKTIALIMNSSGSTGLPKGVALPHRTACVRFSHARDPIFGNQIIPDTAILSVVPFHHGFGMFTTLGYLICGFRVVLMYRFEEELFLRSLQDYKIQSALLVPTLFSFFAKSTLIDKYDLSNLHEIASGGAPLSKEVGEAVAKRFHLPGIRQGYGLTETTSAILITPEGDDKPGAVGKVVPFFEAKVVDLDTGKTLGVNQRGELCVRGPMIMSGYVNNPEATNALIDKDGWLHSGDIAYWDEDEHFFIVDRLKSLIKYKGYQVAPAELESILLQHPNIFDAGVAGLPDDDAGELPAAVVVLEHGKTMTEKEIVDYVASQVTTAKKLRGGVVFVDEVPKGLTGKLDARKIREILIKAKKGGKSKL
Pf gamet viab: P. falciparum stage V gametocyte viability inhibition. P. falciparum stage V gametocytes, ATP luminescence, 24 h. inhibition, % at 10.9 µM. 150,000 compounds, 0.065% hits. AID 743093;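 active = inhibition above the mean plus 3 SD of compounds within the control limits, set per campaign, cut at about 38% in these data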;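 note: 0% = DMSO wells and 100% = medium only without gametocytes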
FLuc act counter: affects firefly luciferase, flagging false hits in luciferase stimulation screens; P08659; ATPlite luciferase biochemical, luminescence, 10 min; 0 = ATP-free wells, 1 = DMSO control; activation factor at 10 µM; 200,000 tested, under 10 active; AID 1027;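 active = luciferase activation factor, scaled between plate controls, of at least 2 with compound at 10 µM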
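Assay system: Luciferase/luciferin detection reagent, cell-free biochemical luciferase assay / Read-out: luciferase activation / Benchmarks: No-ATP low control, compound-free enzyme-plus-ATP high control / Medium: PBS buffer for ATP / Detection: luminescence measurement of luciferase light output / Schedule: 10 min at ambient temperature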
STAT1 activator: STAT1 signaling activation; activation (% of control), % at 5.5 µM; NIH 3T3 STAT1-luciferase reporter, IFN-gamma, luminescence; 100% = IFN-gamma alone, no compound; 200,000 compounds, 2.6% hits; AID 932;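 active = activation above the screen-wide mean activation plus 3 SD, cut at about 130% in these data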;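 note: raw ratio to IFN-gamma control signal so 100% means no change and 0% no light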
Starred values were filed as active, the others as inactive; / = not tested or not shown.

SMILES | NF-kB neuron act | APP 5'UTR act | FLuc inh counter | Pf gamet viab | FLuc act counter | STAT1 activator
O=C(Nc1ccc2nc(-c3ccco3)[nH]c2c1)c1cccs1 | 1.1 | 48 | 77* | / | 0.2 | 96
O=C(/C=C/c1ccc2c(c1)OCO2)c1ccc[nH]1 | 1.4 | 188* | 76* | 14 | 0.2 | 118
CC1(C)CC(=O)C2=C(C1)NC(=S)C(C#N)C21CCCCC1 (stereo unspecified) | / | / | / | 17 | / | /
COc1cc2[nH]c(-c3ccc(C)cc3)cc(=O)c2cc1OC | 1.1 | 12 | 27 | 27 | 0.7 | 107
O=C(CSc1nnc(COc2ccccc2Cl)o1)NC(=O)NCc1ccco1 | / | / | / | 13 | / | /
COC(=O)c1ccc(COC(=O)Cc2n[nH]c(=O)c3ccccc23)cc1 | 1.3 | 2 | -3 | -4 | 1 | 87
CCOc1cc(C(=S)N2CCCC2)ccc1OCC(=O)Nc1c(C)cc(C)cc1C | 1.1 | / | -9 | / | 1.1 | 98
Cc1c(-c2n[nH]c(=S)n2-c2ccc(C(F)(F)F)cc2)nnn1-c1ccccc1 | 1.1 | 4 | -6 | -23 | 1.1 | 98
CC1=CC(C)(C)[N+](C)(C)c2ccccc21 | 1.1 | 27 | -4 | / | 1 | 109
O=C1c2ccccc2-c2nc3ccccc3nc21 | 1.5 | 11 | 11 | -14 | 0.9 | 132*
CC1CCC2C(=O)N(c3ccc(C(=O)Oc4cccc5cccnc45)cc3)C(=O)C2C1 (stereo unspecified) | 0.89 | 2 | -7 | 5 | 1.1 | 106
O=C(CSCC(=O)Nc1nc(-c2ccc3c(c2)OCO3)cs1)Nc1nccs1 | 1.2 | 29 | 3 | / | 1 | 99
Clc1cccc(/C=N/Nc2nc(Cl)nc3ccccc23)c1 | 2.5 | / | 22 | -34 | 0.8 | 145*
O=c1[nH]c(N/N=C/c2ccc(O)cc2)nc2ccccc12 | 2.9 | 134 | 56* | -14 | 0.4 | 144*
Cc1ncc([N+](=O)[O-])n1CCOC(=O)NC(NCc1ccccc1Cl)C(Cl)(Cl)Cl (stereo unspecified) | 0.97 | -4 | -6 | 13 | 1.1 | 101
CC1CCCN(CC(O)CN)C1 (stereo unspecified) | 1.1 | -3 | -8 | 47* | 1.1 | 102
Cc1ccc(C(=O)c2cc([N+](=O)[O-])ccc2N2CCOCC2)cc1 | 2.1 | -93 | -6 | / | 1.1 | 97
CCOC(=O)c1sc(NC(=O)c2ccccc2)cc1C | 6.7* | 117 | 69* | 18 | 0.3 | 145*
CC(C)Cc1cc(C(=O)Nc2ccc3c(c2)OCO3)no1 | 2.7 | 49 | 44 | / | 0.6 | 132*
O=C(O)c1ccc(/C=N/Nc2nc3ccccc3[nH]2)cc1 | / | / | / | 9 | / | /
Cc1cc(=O)n2cc(-c3ccccc3)nc2[nH]1 | 1.9 | 10 | 37 | -8 | 0.6 | 121
CCn1c(SC(C)C(=O)OC)nnc1-c1c[nH]c2ccccc12 (stereo unspecified) | 1.1 | / | -6 | / | 1.1 | 97
COc1ccc(-n2nc(C(=O)NCC(=O)N3CCN(c4ccccn4)CC3)c3ccccc3c2=O)cc1 | 1 | 33 | 68* | -4 | 0.3 | 137*
CNC(=O)c1cc(S(=O)(=O)N(C)C)ccc1Cl | 0.98 | -9 | -6 | 9 | 1.1 | 99
C=CCn1c(C)cc(C(=O)CSc2nnc3n(CCC)c(=O)c4ccccc4n23)c1C | / | / | / | -5 | / | /
SMILES | NF-kB neuron act | APP 5'UTR act | FLuc inh counter | Pf gamet viab | FLuc act counter | STAT1 activator
CC1CCc2nc(NC(=O)c3ccco3)sc2C1 (stereo unspecified) | 1.8 | 39 | 93* | 15 | 0.1 | 61
CCCOc1ccc2cc(-c3ccccn3)c(=O)oc2c1 | 1.2 | 123 | 92* | / | 0.1 | 65
O=[N+]([O-])c1cc(/C=N/N2CCN(c3ccccc3)CC2)ccc1Cl | 1.1 | -8 | -8 | 1 | 1.1 | 108
Cc1nn(C)c(C)c1CNC(=O)Nc1ccc(Cl)cc1 | 2 | 55 | 25 | 5 | 0.7 | 129*
Nc1nc(CSc2ccccc2)nc(N2CCCCC2)n1 | 2.4 | 33 | -2 | 9 | 1 | 142*
CCOC(=O)N1CCN(Cc2ccc(O)c3ncccc23)CC1 | 4.8* | -11 | -4 | 3 | 1 | 98
Clc1ccc(/C=N/Nc2ccccn2)cc1 | 2.5 | 31 | 9 | -6 | 0.9 | 135*
Cc1ccc(NC(CC(=O)c2ccccc2)c2ccc(F)cc2)cc1 (stereo unspecified) | 0.89 | 0 | 0 | / | 1 | 98
